Test results taken from ChEMBL document CHEMBL2434922, “Microwave assisted synthesis of dihydrobenzo[4,5]imidazo[1,2-a]pyrimidin-4-ones; synthesis, in vitro antimicrobial and anticancer activities of novel coumarin substituted dihydrobenzo[4,5]imidazo[1,2-a]pyrimidin-4-ones” (2013).
Converted amounts (≈) assume the structure as drawn.

Assays:
Assay type in all cases: functional
[1] = Cytotoxicity against mouse Daltons ascitic lymphoma cells assessed as dead cells at 100 ug/ml after 3 hrs by trypan blue exclusion assay relative to control
In short: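 DAL cells (0.2 mL, 10⁶ cells/mL) mixed with ice-cold PBS pH 7.4 and compound (100 µg/mL), held at 37 °C under 5% CO₂ for 3 h. Aliquot then stained with 0.4% trypan blue in normal saline for 5–15 min at room temperature. Live and dead cells counted in a Neubauer chamber; % dead = dead/(dead+live) × 100.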

Penicillium chrysogenum = experiment: Antifungal activity against Penicillium chrysogenum assessed as growth inhibition after 48 to 72 hrs by broth microdilution method
Fusarium oxysporum = experiment: Antifungal activity against Fusarium oxysporum assessed as growth inhibition after 48 to 72 hrs by broth microdilution method
Aspergillus flavus = experiment: Antifungal activity against Aspergillus flavus assessed as growth inhibition after 48 to 72 hrs by broth microdilution method
Aspergillus fumigatus = experiment: Antifungal activity against Aspergillus fumigatus assessed as growth inhibition after 48 to 72 hrs by broth microdilution method
Aspergillus niger = experiment: Antifungal activity against Aspergillus niger assessed as growth inhibition after 48 to 72 hrs by broth microdilution method
Candida albicans = experiment: Antifungal activity against Candida albicans assessed as growth inhibition after 48 to 72 hrs by broth microdilution method
Pseudomonas aeruginosa = experiment: Antibacterial activity against Pseudomonas aeruginosa assessed as growth inhibition after 18 hrs by broth microdilution method
Klebsiella pneumoniae = experiment: Antibacterial activity against Klebsiella pneumoniae assessed as growth inhibition after 18 hrs by broth microdilution method
Escherichia coli = experiment: Antibacterial activity against Escherichia coli assessed as growth inhibition after 18 hrs by broth microdilution method
Streptococcus mutans = experiment: Antibacterial activity against Streptococcus mutans assessed as growth inhibition after 18 hrs by broth microdilution method
Enterococcus faecalis = experiment: Antibacterial activity against Enterococcus faecalis assessed as growth inhibition after 18 hrs by broth microdilution method
Staphylococcus aureus = experiment: Antibacterial activity against Staphylococcus aureus assessed as growth inhibition after 18 hrs by broth microdilution method

SMILES	mortality at 100 µg/mL [1] [%]	MIC (Penicillium chrysogenum) [µg/mL]	MIC (Fusarium oxysporum) [µg/mL]	MIC (Aspergillus flavus) [µg/mL]	MIC (Aspergillus fumigatus) [µg/mL]	MIC (Aspergillus niger) [µg/mL]	MIC (Candida albicans) [µg/mL]	MIC (Pseudomonas aeruginosa) [µg/mL]	MIC (Klebsiella pneumoniae) [µg/mL]	MIC (Escherichia coli) [µg/mL]	MIC (Streptococcus mutans) [µg/mL]	MIC (Enterococcus faecalis) [µg/mL]	MIC (Staphylococcus aureus) [µg/mL]
Oc1cc(-c2ccccc2)nc2nc3ccccc3n12	58	0.2 (≈ 0.765 µM)	0.2 (≈ 0.765 µM)	0.8 (≈ 3.06 µM)	0.8 (≈ 3.06 µM)	6.25 (≈ 23.9 µM)	1.6 (≈ 6.12 µM)	100 (≈ 383 µM)	100 (≈ 383 µM)	100 (≈ 383 µM)	100 (≈ 383 µM)	0.2 (≈ 0.765 µM)	100 (≈ 383 µM)
CC(C)c1cc(=O)n2c3ccccc3n(Cc3cc(=O)oc4ccc(Br)cc34)c2n1	47	0.2 (≈ 0.431 µM)	0.2 (≈ 0.431 µM)	0.8 (≈ 1.72 µM)	0.8 (≈ 1.72 µM)	25 (≈ 53.8 µM)	50 (≈ 108 µM)	> 100	> 100	100 (≈ 215 µM)	> 100	0.8 (≈ 1.72 µM)	> 100
CC(C)c1cc(=O)n2c3ccccc3n(Cc3cc(=O)oc4ccc(Cl)cc34)c2n1	88	0.4 (≈ 0.953 µM)	0.2 (≈ 0.476 µM)	1.6 (≈ 3.81 µM)	0.8 (≈ 1.91 µM)	12.5 (≈ 29.8 µM)	50 (≈ 119 µM)	100 (≈ 238 µM)	100 (≈ 238 µM)	100 (≈ 238 µM)	12.5 (≈ 29.8 µM)	0.4 (≈ 0.953 µM)	100 (≈ 238 µM)
COc1ccc2oc(=O)cc(Cn3c4ccccc4n4c(=O)cc(C(C)C)nc34)c2c1	62	0.8 (≈ 1.93 µM)	0.2 (≈ 0.481 µM)	0.8 (≈ 1.93 µM)	0.8 (≈ 1.93 µM)	50 (≈ 120 µM)	25 (≈ 60.2 µM)	> 100	100 (≈ 241 µM)	100 (≈ 241 µM)	3.16 (≈ 7.61 µM)	0.4 (≈ 0.963 µM)	100 (≈ 241 µM)
CC(C)c1cc(=O)n2c3ccccc3n(Cc3cc(=O)oc4ccc(F)cc34)c2n1	81	0.4 (≈ 0.992 µM)	0.2 (≈ 0.496 µM)	1.6 (≈ 3.97 µM)	0.8 (≈ 1.98 µM)	1.6 (≈ 3.97 µM)	25 (≈ 62 µM)	100 (≈ 248 µM)	100 (≈ 248 µM)	100 (≈ 248 µM)	0.8 (≈ 1.98 µM)	0.4 (≈ 0.992 µM)	100 (≈ 248 µM)
Cc1cc(C)c2oc(=O)cc(Cn3c4ccccc4n4c(=O)cc(C(F)(F)F)nc34)c2c1	78	0.2 (≈ 0.455 µM)	0.2 (≈ 0.455 µM)	3.12 (≈ 7.1 µM)	1.6 (≈ 3.64 µM)	3.12 (≈ 7.1 µM)	50 (≈ 114 µM)	100 (≈ 228 µM)	100 (≈ 228 µM)	100 (≈ 228 µM)	0.2 (≈ 0.455 µM)	0.4 (≈ 0.91 µM)	100 (≈ 228 µM)
Cc1ccc2oc(=O)cc(Cn3c4ccccc4n4c(=O)cc(C(F)(F)F)nc34)c2c1	69	0.2 (≈ 0.47 µM)	0.2 (≈ 0.47 µM)	12.5 (≈ 29.4 µM)	25 (≈ 58.8 µM)	12.5 (≈ 29.4 µM)	50 (≈ 118 µM)	> 100	100 (≈ 235 µM)	100 (≈ 235 µM)	12.5 (≈ 29.4 µM)	0.4 (≈ 0.94 µM)	100 (≈ 235 µM)
O=c1cc(Cn2c3ccccc3n3c(=O)cc(C(F)(F)F)nc23)c2cc(F)ccc2o1	79	0.2 (≈ 0.466 µM)	0.2 (≈ 0.466 µM)	1.6 (≈ 3.73 µM)	1.6 (≈ 3.73 µM)	25 (≈ 58.2 µM)	50 (≈ 116 µM)	100 (≈ 233 µM)	100 (≈ 233 µM)	100 (≈ 233 µM)	12.5 (≈ 29.1 µM)	0.8 (≈ 1.86 µM)	100 (≈ 233 µM)
COc1ccc2oc(=O)cc(Cn3c4ccccc4n4c(=O)cc(C(F)(F)F)nc34)c2c1	58	0.4 (≈ 0.906 µM)	0.2 (≈ 0.453 µM)	3.12 (≈ 7.07 µM)	6.25 (≈ 14.2 µM)	25 (≈ 56.6 µM)	50 (≈ 113 µM)	> 100	100 (≈ 227 µM)	100 (≈ 227 µM)	12.5 (≈ 28.3 µM)	0.4 (≈ 0.906 µM)	100 (≈ 227 µM)
COc1ccc(-c2cc(=O)n3c(n2)[nH]c2ccccc23)cc1	64	0.4 (≈ 1.37 µM)	0.2 (≈ 0.687 µM)	0.8 (≈ 2.75 µM)	1.6 (≈ 5.49 µM)	25 (≈ 85.8 µM)	6.25 (≈ 21.5 µM)	100 (≈ 343 µM)	100 (≈ 343 µM)	100 (≈ 343 µM)	100 (≈ 343 µM)	0.2 (≈ 0.687 µM)	100 (≈ 343 µM)
O=c1cc(-c2ccc(F)cc2)nc2[nH]c3ccccc3n12	83	0.4 (≈ 1.43 µM)	0.4 (≈ 1.43 µM)	0.2 (≈ 0.716 µM)	0.2 (≈ 0.716 µM)	1.6 (≈ 5.73 µM)	1.6 (≈ 5.73 µM)	100 (≈ 358 µM)	100 (≈ 358 µM)	100 (≈ 358 µM)	12.5 (≈ 44.8 µM)	0.2 (≈ 0.716 µM)	100 (≈ 358 µM)
O=c1cc(-c2cccc(Cl)c2)nc2[nH]c3ccccc3n12	71	0.4 (≈ 1.35 µM)	0.2 (≈ 0.676 µM)	0.2 (≈ 0.676 µM)	0.2 (≈ 0.676 µM)	25 (≈ 84.5 µM)	1.6 (≈ 5.41 µM)	100 (≈ 338 µM)	100 (≈ 338 µM)	100 (≈ 338 µM)	25 (≈ 84.5 µM)	0.2 (≈ 0.676 µM)	100 (≈ 338 µM)
O=c1cc(C(F)(F)F)nc2[nH]c3ccccc3n12	80	0.4 (≈ 1.58 µM)	0.2 (≈ 0.79 µM)	0.8 (≈ 3.16 µM)	0.8 (≈ 3.16 µM)	6.25 (≈ 24.7 µM)	1.6 (≈ 6.32 µM)	100 (≈ 395 µM)	100 (≈ 395 µM)	100 (≈ 395 µM)	50 (≈ 197 µM)	0.2 (≈ 0.79 µM)	100 (≈ 395 µM)
O=c1cc(-c2cccc(F)c2)nc2[nH]c3ccccc3n12	54	0.2 (≈ 0.716 µM)	0.4 (≈ 1.43 µM)	0.8 (≈ 2.86 µM)	0.8 (≈ 2.86 µM)	12.5 (≈ 44.8 µM)	1.6 (≈ 5.73 µM)	25 (≈ 89.5 µM)	100 (≈ 358 µM)	100 (≈ 358 µM)	12.5 (≈ 44.8 µM)	0.2 (≈ 0.716 µM)	100 (≈ 358 µM)
O=c1cc(-c2ccc(C(F)(F)F)cc2)nc2[nH]c3ccccc3n12	79	0.2 (≈ 0.607 µM)	0.2 (≈ 0.607 µM)	1.6 (≈ 4.86 µM)	1.6 (≈ 4.86 µM)	100 (≈ 304 µM)	6.25 (≈ 19 µM)	> 100	> 100	> 100	> 100	0.2 (≈ 0.607 µM)	> 100
O=C(O)c1cn(C2CC2)c2cc(N3CCNCC3)c(F)cc2c1=O [CIPROFLOXACIN]									1 (≈ 3.02 µM)		2 (≈ 6.04 µM)	2 (≈ 6.04 µM)	2 (≈ 6.04 µM)
OC(Cn1cncn1)(Cn1cncn1)c1ccc(F)cc1F [FLUCONAZOLE]		8 (≈ 26.1 µM)	8 (≈ 26.1 µM)	8 (≈ 26.1 µM)	8 (≈ 26.1 µM)	8 (≈ 26.1 µM)	16 (≈ 52.2 µM)						
O=c1[nH]cc(F)c(=O)[nH]1 [FLUOROURACIL]	88												
